Source: PMC5643981 (Chemical Science, 2017)
Marks after values point to notes of the source that are not given here.

Legend:
[1] = test system: Pseudomonas aeruginosa strain PAO1 biofilm; assay: Biofilm inhibition; type: cell-based
Summary of the method: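 PAO1 grown overnight in LB at 37 °C with 180 rpm shaking, washed in 0.25% (w/v) nutrient broth no. 2 and set to OD600 1. 20 μL goes into 180 μL of the same medium with sterile-filtered test compound and polymyxin B. Incubated humid, static, 24–25 h at 37 °C, washed twice with water. Viability read by 0.5 mM WST-8 + 20 μM phenazine ethosulfate (2.5–3 h, 37 °C), supernatant A450.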

[2] = test system: Pseudomonas aeruginosa strain PAO1 biofilm; assay: Dispersal of preformed biofilm; type: cell-based
Summary of the method: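 Biofilm formed 24 h at 37 °C, static, in 0.25% (w/v) nutrient broth no. 2 from washed overnight PAO1 (OD600 1) without compound. Wells washed twice with water, then given sterile-filtered test compound plus polymyxin B in the same broth for another 24 h at 37 °C, static. After two washes, stained with 0.5 mM WST-8 + 20 μM phenazine ethosulfate (2.5–3 h, 37 °C); supernatant A450 read.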

## Polymyxin B [Pmx]
[1]; Pmx in the presence of 0.5 μg mL^–1 36b
  MBIC of Pmx +0.5 μg mL^–1 36b: 1.5 μg mL^–1
[1]; Pmx in the presence of 1 μg mL^–1 29b
  MBIC of Pmx +1 μg mL^–1 29b: 1.5 μg mL^–1
[2]; Measured with 8 μg mL^–1 of 29b in the presence of 1.5 μg mL^–1 of Pmx
  Dispersal, Pmx with 29b: 100% ^i
[2]; Measured with 8 μg mL^–1 of 36b in the presence of 1.5 μg mL^–1 of Pmx
  Dispersal, Pmx with 36b: 100% ^i
